# This sample holds only a part of the variants without activity.
# B1: tRNA (parent)
# chain: GUUCCGUUGGCGUAAUGGUAACGCGUCUCCCUCCUAAGGAGAAGACUGCGGGUUCGAGUCCCGUACGGAACG
# Variants of: B1
# Test: yeast fitness relative to wild type (ratio to wild type); higher = fitter; tRNA-Arg(CCU), competitive growth, 37 C, YPD
# In short: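 Variants of the tRNA-Arg(CCU) gene were chemically synthesised with a 3% per-site mutation rate across 69 sites and placed at the native genomic locus in Saccharomyces cerevisiae. Six parallel replicates of the pooled strains were competed in YPD at 37°C for 24 hours, and gene amplicons from the start and end populations were read by 100-nucleotide paired-end sequencing. Darwinian fitness relative to wild type was derived from changes in genotype frequencies. Genotypes required ≥ 100 starting reads, and estimates < 0.5 were set to 0.5.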
row,Variant,yeast fitness
1,GUUCCGUUGGCGUAAUGGUAACGCGUCUGCCUCCUCAGGAAAAGACUGCAGGCUCGAGUCCCGUACGGAACG,≤ 0.5
2,GUUCCGUUGGCGUAAUGGUAACGCGUCUACCUCCUAAGGAGAAGACUGCGGGUUCCUGUCCCGUACGGAACG,0.583
3,GUUCCGUUGGCGUAAUGGUAACGCGUCGCCCUCCUAAGGAGAAGACUGCGCGUUGGAGUCCCGUACGGAACG,≤ 0.5
4,GUUCCGUUGGCGUAAUGGUAACGCGUCUACUUCCUAUGGAGAAGACUGCGGGUUCGAGUCCCGUGCGGAACG,≤ 0.5
5,GUUCCGUUGGCGUAAUGGUAACGCGUCUAUCUCUUAAGGAGAAGACUGCGGGUUCGAGUCUCGUAAGGAACG,≤ 0.5
6,GUUCCGUUGGCGUAAUGGUAACGCGUCGCCCUCCUAAGGACAAGACUGCGGGUUCGAGUCCCGCACGGAACG,0.521
7,GUUCCGUUGGCGUAAUGGUAACGCGUCUAUCUCCUAAGGAGUAGACUGCGGGUUCGAGUCCCGUACGGAACG,≤ 0.5
8,GUUCCGUUGGCGUAAUGGUAACGCGUCGCCCUCCUAAGGAGAAGAAUGCGGGUUCGAGUCGCGUACGGAACG,≤ 0.5
9,GUUCCGUUGGCGUAAUGGUAACGCGUCUACCUCCUAAGGAGUAGACUGCGGGUUCGAGUCCCGCACGGAACG,≤ 0.5
10,GUUCCGUUGGCGUAAUGGUAACGCGUCUGCCUCCUAAGGAGACGACUGCGGGUUGGAGUCCCGUACGGAACG,0.657
11,GUUCCGUUGGCGUAAUGGUAACGCGUCUGCCUCCUAAGGUGAAGACUGCGGGUUCGAGUCCCGUAGGGAACG,0.551
12,GUUCCGUUGGCGUAAUGGUAACGCGUCUACCUCCCAAGGAGAAGACUGCGGGUUCGAGUCCCGUAUGGAACG,≤ 0.5
13,GUUCCGUUGGCGUAAUGGUAACGCGUCUACCUCCUAAGGUGAAGACAGCGGGUUCGAGUCCCGUACGGAACG,0.772
14,GUUCCGUUGGCGUAAUGGUAACGCGUCUACUUCCUAAGGAGAAGACUGCGGGUUCGAGUCCCGUACGGAACG,0.713
15,GUUCCGUUGGCGUAAUGGUAACGCGUCUACGUCCUAAGGAGAAGACUGCGGGUUCGAGUCCCGUACGGAACG,0.677
16,GUUCCGUUGGCGUAAUGGUAACGCGUCUACCUCCUAAGGAGAAGACUGCGAGUUACAGUCCCGUUCGGAACG,≤ 0.5
17,GUUCCGUUGGCGUAAUGGUAACGCGUCUACCUCUUAAGGAGAAGACUGCGACUUCGAGUCCCGCACGGAACG,0.663
18,GUUCCGUUGGCGUAAUGGUAACGCGUCGCCCUCCUAAGGAGAAGACUGUGGGUUCGAGUCCCGUACGGUACG,0.804
19,GUUCCGUUGGCGUAAUGGUAACGCGUCGCCCUCCUAAUGAGAAGACUGCGGGUUCGAGUCCCGUACGGAACG,0.711

row,Variant,yeast fitness
1,GUUCCGUUGGCGUAAUGGUAACGCGUCUACCUCCUAAGGAGAAGACUGCGGGUUCGUGUCCCGUACGGAACG,≤ 0.5
2,GUUCCGUUGGCGUAAUGGUAACGCGUCUACCUCCUAAGGAGAAGACUGCGGGUUCGGGUCCCGUACGGAACG,0.646
3,GUUCCGUUGGCGUAAUGGUAACGCGUCGUCCUCCUAAGGAGAAGCCUGCGGGUUCGAGUCCCGUACGGAACG,≤ 0.5
4,GUUCCGUUGGCGUAAUGGUAACGCGUCUACCUCCUAAGGAGAAAACUGCGGGUUCGAGUCCCGCACGGAACG,0.56
5,GUUCCGUUGGCGUAAUGGUAACGCGUCUACCUCCUAAGGAGAACACUGCGGGUUCGAGUCCCGUACGGAACG,0.778
6,GUUCCGUUGGCGUAAUGGUAACGCGUCUACCUCCUAAGGAAACGACUGCGGGUUCGAGUCCCGUACGGAACG,0.55
7,GUUCCGUUGGCGUAAUGGUAACGCGUCGCCUUCCUAAGGCGAAGACUGCGGGUUCGGGUCCCGUACGGAACG,0.837
8,GUUCCGUUGGCGUAAUGGUAACGCGUCUACCUCCUAAGGAGAAGACUGCGGGUUCGGGUCCCGUCCGGAACG,≤ 0.5
9,GUUCCGUUGGCGUAAUGGUAACGCGUCUGCCUCCUAAGGAGAAGACUGCGGGUUCGGGUCCCGUACGGAACG,0.715
10,GUUCCGUUGGCGUAAUGGUAACGCGUCUACCUCCUAGGGAGAAGACUGCGGGUUCGAGUACCGUAUGGAACG,≤ 0.5
11,GUUCCGUUGGCGUAAUGGUAACGCGUCUACCUCCUAAGGAGAAGACUGCGGGUUCGAGUCCCGUACGGAGCG,0.723
12,GUUCCGUUGGCGUAAUGGUAACGCGUCGCCCUCCUAAGGAGAAGACUGCGUGUUCGAGUCCCGAAUGGCACG,≤ 0.5
13,GUUCCGUUGGCGUAAUGGUAACGCGUCUACCUCCUAAGCAGAAGACUGCGGGUUCGAAUCCCGUACGGAACG,0.905
14,GUUCCGUUGGCGUAAUGGUAACGCGUCUGGCUCCUGAGGAGAAGACUGCGGGUUCGAGUCCCGUCCGGAACG,0.505
15,GUUCCGUUGGCGUAAUGGUAACGCGUCGCCCUCCUAAGGAGAAGACUGCGGGUUCGAGUACCGUACGGAACG,0.53
16,GUUCCGUUGGCGUAAUGGUAACGCGUCUGCCUCCUAAGGUGAAGACUGCGGGUUCGAAUCCCGUACGGAACG,≤ 0.5
17,GUUCCGUUGGCGUAAUGGUAACGCGUCUACCUCCUAAAGAGAAGACUGCGGGUUCGAGUCCCGUACGGUACG,0.583
18,GUUCCGUUGGCGUAAUGGUAACGCGUCUACUUCAUGAGGAGAAGACUGCGGGUUCCAGUCCCGUACGGAACG,≤ 0.5
